Reference: ChEMBL document CHEMBL1151257, “Cytotoxic furanosesterterpenes from a marine sponge Psammocinia sp” (J Nat Prod, 2004)
Converted amounts (≈) assume the structure as drawn.

Tests used:
XF498 = test: Cytotoxicity against human XF498 cells; format: functional; settings: read-out: ED50 (the source's name)
SK-OV-3 = test: Cytotoxicity against human SKOV3 cells; format: functional; settings: read-out: ED50 (the source's name)
SK-MEL-2 = test: Cytotoxicity against human SK-MEL-2 cells; format: functional; settings: read-out: ED50 (the source's name)
HCT-15 = test: Cytotoxicity against human HCT15 cells; format: functional; settings: read-out: ED50 (the source's name)
A549 = test: Cytotoxicity against human A549 cells; format: functional; settings: read-out: ED50 (the source's name)
Simian virus 40 [1] = test: Inhibition of SV40 DNA replication in human HeLa cells at 125 uM; format: functional; settings: Betapolyomavirus macacae
Summary of the method: (§1)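 SV40 DNA replication reaction run at 37 °C for 2 h; replication quantified as acid-insoluble radioactivity.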

[2] = Inhibition of DNA polymerase alpha
Summary of the method: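 DNA polymerase α reaction incubated at 37 °C for 30 min; activity read as acid-insoluble radioactivity.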

Simian virus 40 [3] = test: Inhibition of SV 40 DNA replication in human HeLa cells at 250 uM; format: functional; settings: Betapolyomavirus macacae; summary of the method: as §1
Simian virus 40 [4] = test: Inhibition of SV 40 DNA replication in human HeLa cells at 500 uM; format: functional; settings: Betapolyomavirus macacae; summary of the method: as §1

SMILES | EC50 (XF498) [µg/mL] | EC50 (SK-OV-3) [µg/mL] | EC50 (SK-MEL-2) [µg/mL] | EC50 (HCT-15) [µg/mL] | EC50 (A549) [µg/mL] | inhibition at 125 µM (Simian virus 40 [1]) [%] | IC50 [2] [µM] | inhibition at 250 µM (Simian virus 40 [3]) [%] | inhibition at 500 µM (Simian virus 40 [4]) [%]
CC1=C(O)/C(=C/[C@H](C)CC/C=C(/C)CCC/C(C)=C\CCc2ccoc2)OC1=O | 20.3 (≈ 50.9 µM) | 14.1 (≈ 35.4 µM) | 14.4 (≈ 36.1 µM) | 16 (≈ 40.1 µM) | > 30 |  |  |  | 
CC1=C(O)[C@@H](C/C(C)=C/C=C/C(C)CCC/C(C)=C/CCc2ccoc2)OC1=O (some centres undefined) [ISOPALINURIN] | 10 (≈ 25.1 µM) | 16.5 (≈ 41.4 µM) | 10.7 (≈ 26.8 µM) | > 30 | > 30 |  |  |  | 
CC1=C(O)[C@@H](C/C(C)=C/CCC(C)/C=C/C=C(\C)CCCc2ccoc2)OC1=O (some centres undefined) [PALINURIN] | 5.1 (≈ 12.8 µM) | 10.2 (≈ 25.6 µM) | 4.4 (≈ 11 µM) | 5.4 (≈ 13.5 µM) | 5.2 (≈ 13 µM) |  |  |  | 
COc1cccc2c1C(=O)c1c(O)c3c(c(O)c1C2=O)C[C@@](O)(C(=O)CO)C[C@@H]3O[C@H]1C[C@H](N)[C@H](O)[C@H](C)O1 [DOXORUBICIN] | 0.15 (≈ 0.276 µM) | 0.15 (≈ 0.276 µM) | 0.05 (≈ 0.092 µM) | 0.12 (≈ 0.221 µM) | 0.03 (≈ 0.0552 µM) |  |  |  | 
CC1=C/C(=C/[C@H](C)CCC(=O)/C(C)=C/CC/C(C)=C/CCc2ccoc2)OC1=O [PSAMMOCININ A1] | 28.1 (≈ 70.9 µM) | > 30 | 7.5 (≈ 18.9 µM) | 20.5 (≈ 51.7 µM) | > 30 |  |  |  | 
CC1=C(O)/C(=C/[C@H](C)CC/C=C(/C)CC/C=C(\C)CCCc2ccoc2)OC1=O | 8.7 (≈ 21.8 µM) | 7.5 (≈ 18.8 µM) | 5.8 (≈ 14.6 µM) | 11 (≈ 27.6 µM) | 10.5 (≈ 26.3 µM) | 30 | 5 | 60 | 100
CC1=C/C(=C/[C@H](C)CCC(=O)C(C)CCC/C(C)=C/CCc2ccoc2)OC1=O (some centres undefined) [PSAMMOCININ A2] | 10.5 (≈ 26.3 µM) | 12.3 (≈ 30.9 µM) | 4.8 (≈ 12 µM) | 11.7 (≈ 29.4 µM) | 7.5 (≈ 18.8 µM) |  |  |  | 
CC1=C(O)/C(=C/[C@H](C)CCC/C(C)=C/CC/C(C)=C/CCc2ccoc2)OC1=O | 22.1 (≈ 55.5 µM) | 18.6 (≈ 46.7 µM) | 19 (≈ 47.7 µM) | 23.5 (≈ 59 µM) | 24.1 (≈ 60.5 µM) |  |  |  | 
COC1C=C(CC/C=C(\C)CC/C=C(\C)CCCC(C)/C=C2\OC(=O)C(C)=C2O)C(OC)O1 (centres undefined) [PSAMMOCININ B] | 7.8 (≈ 16.9 µM) | 12.6 (≈ 27.4 µM) | 7.5 (≈ 16.3 µM) | 19.2 (≈ 41.7 µM) | 8.2 (≈ 17.8 µM) |  |  |  | 
